ChEMBL document CHEMBL1136796 (J Med Chem, 2003)
One block for each compound: values may come before it.

How the values were obtained:
KB = assay: Cytotoxic activity against cellular metabolic activity of Cervix KB/HeLa tumor cell line using XTT proliferation assay after incubation with the compound for 48 h; type: functional, cell-based; conditions: Homo sapiens
SF-268 [1] = assay: Cytotoxic activity against cellular metabolic activity of Glioma SF-268 tumor cell line using XTT proliferation assay after incubation with the compound for 48 h; type: functional, cell-based; conditions: Homo sapiens, SF-268, 48 h
NCI-H460 [2] = assay: Tested for induction of cellular death in Human lung H-460 tumor cell line in Propidium Iodide Monolayer Assay; type: functional, cell-based
In short: (§1)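 Propidium iodide monolayer assay: cells seeded at 1 × 10^5 or 5 × 10^4 cells/mL, 24 h recovery, drug in triplicate for 3–6 days by doubling time; PI 25 μg/mL added, fluorescence (ex 530/em 620 nm) read before and after freezing at −18 °C for 24 h; viable cells from the difference; % T/C versus concentration.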

MAXF401 cell line = assay: Tested for induction of cellular death in Human breast 401NL tumor cell line in Propidium Iodide Monolayer Assay; type: functional, cell-based; in short: as §1
MCF7 = assay: Tested for induction of cellular death in Human breast MCF-7 tumor cell line in Propidium Iodide Monolayer Assay; type: functional, cell-based; in short: as §1
LXFL 529 = assay: Tested for induction of cellular death in Human lung LXF 529L tumor cell line in Propidium Iodide Monolayer Assay; type: functional, cell-based; in short: as §1
[3] = test system: Lung LXF 629L tumor cell line; assay: Tested for induction of cellular death in Human lung LXF 629L tumor cell line in Propidium Iodide Monolayer Assay; type: functional, cell-based; in short: as §1
SF-268 [4] = assay: Tested for induction of cellular death in Human ZNS SF-268 tumor cell line in Propidium Iodide Monolayer Assay; type: functional, cell-based; in short: as §1
RKO [5] = assay: Cytotoxic activity against human colon adenocarcinoma RKO cells with ectopic inducible expression of cyclin-dependent kinase inhibitor p27kip1; type: functional, cell-based
RKO [6] = assay: Cytotoxic activity against human colon adenocarcinoma RKO cells without ectopic inducible expression of cyclin-dependent kinase inhibitor p27kip1; type: functional, cell-based
RXF 944 = assay: Tested for induction of cellular death in Human renal RXF 944L tumor cell line in Propidium Iodide Monolayer Assay; type: functional, cell-based; in short: as §1
LT12 tumor cell line [7] = assay: Antiproliferative activity against LT12 phenotype LT12 MDR tumor cell line; type: functional, cell-based; conditions: Rattus norvegicus
K562 = assay: In vitro inhibitory concentration against human chronic myelogenous leukemia K562 cell growth; type: functional, cell-based
L1210 [8] = assay: Antiproliferative activity against L1210 phenotype L1210 VCR tumor cell line; type: functional, cell-based; conditions: Mus musculus
L1210 [9] = assay: Antiproliferative activity against L1210 tumor cell line; type: functional, cell-based; conditions: Mus musculus
SK-OV-3 = assay: Cytotoxic activity against cellular metabolic activity of Ovary SKOV3 tumor cell line using XTT proliferation assay after incubation with the compound for 48 h; type: functional, cell-based; conditions: Homo sapiens, SK-OV-3, 48 h
P388/ADR = assay: Antiproliferative activity against P388 phenotype P388 ADR tumor cell line; type: functional, cell-based; conditions: Mus musculus
Tubulin [10] = biological target: T1, Tubulin (Sus scrofa, UniProt P02554+P02550); assay: In vitro inhibition of maximum porcine tubulin assembly rate after 20 min at 37 degrees C; type: functional
Sus scrofa = species: Sus scrofa; assay: In vitro inhibitory concentration against tubulin assembly; type: functional
Tubulin [11] = biological target: T1, Tubulin; assay: In vitro inhibitory concentration required to displace [3H]colchicine from its binding site on tubulin; type: protein assay
NCI-H460 [12] = assay: Cytotoxic activity against cellular metabolic activity of Lung NCI-H460 tumor cell line using XTT proliferation assay after incubation with the compound for 48 h; type: functional, cell-based; conditions: Homo sapiens, NCI-H460, 48 h
In short: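 NCI-H460 human lung tumor cells seeded at 1 × 10^3 cells/well in microtiter plates and exposed to a range of compound concentrations for 48 h. Proliferation read as cellular metabolic activity by XTT. At least two replicates (n = 2); IC50 obtained from dose–response curves by nonlinear regression.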

LT12 tumor cell line [13] = assay: Antiproliferative activity against LT12 tumor cell line; type: functional, cell-based; conditions: Rattus norvegicus
P388 (Mus musculus) = assay: Antiproliferative activity against P388 tumor cell line
HeLa (Homo sapiens) = assay: Effective concentration required to arrest propidium iodide stained KB/HeLa cells in G2/M phase

IC50 (LT12 tumor cell line [7]): 90 nM
IC50 (K562): 250 nM
IC50 (L1210 [8]): 70 nM
IC50 (L1210 [9]): 50 nM
IC50 (P388/ADR): 110 nM
IC50 (Tubulin [10]): 430 nM
IC50 (Sus scrofa): 430 nM
IC50 (Tubulin [11]): 220 nM
IC50 (LT12 tumor cell line [13]): 120 nM
IC50 (P388 (Mus musculus)): 80 nM
EC50 (HeLa (Homo sapiens)): 234 nM
Structure (SMILES): COc1ccc(C=C2c3ccccc3C(=O)c3ccccc32)c(OC)c1O
IC50 (KB): 50 nM
IC50 (SF-268 [1]): 60 nM
IC50 (NCI-H460 [2]): 150 nM
IC50 (MAXF401 cell line): < 10 nM
IC50 (MCF7): 1850 nM
IC50 (LXFL 529): 70 nM
IC50 [3]: 50 nM
IC50 (SF-268 [4]): 40 nM
IC50 (RKO [5]): > 9000 nM
IC50 (RKO [6]): 50 nM
IC50 (RXF 944): < 10 nM
IC50 (SK-OV-3): 60 nM
IC50 (NCI-H460 [12]): 60 nM

IC50 (K562): 60 nM
IC50 (Tubulin [10]): 760 nM
IC50 (Sus scrofa): < 1000 nM
Structure (SMILES): COc1ccc(C=C2c3ccccc3C(=O)c3ccccc32)cc1
IC50 (NCI-H460 [2]): 500 nM
IC50 (MAXF401 cell line): 300 nM
IC50 (MCF7): 560 nM
IC50 (LXFL 529): 260 nM
IC50 [3]: 130 nM
IC50 (SF-268 [4]): 890 nM
IC50 (RXF 944): 700 nM

IC50 (K562): 70 nM
IC50 (Tubulin [10]): 1200 nM
IC50 (Sus scrofa): 1200 nM
Structure (SMILES): COc1ccc(C=C2c3ccccc3C(=O)c3ccccc32)c(O)c1

IC50 (K562): > 20000 nM
Structure (SMILES): O=C1c2ccccc2C(=Cc2ccc(C(F)(F)F)cc2)c2ccccc21

IC50 (K562): 39000 nM
Structure (SMILES): CC(C)(C)c1cc(C=C2c3ccccc3C(=O)c3ccccc32)cc(C(C)(C)C)c1O

IC50 (K562): 22000 nM
IC50 (Tubulin [10]): > 10000 nM
Structure (SMILES): O=C1c2ccccc2C(=Cc2ccc(OCc3ccccc3)cc2)c2ccccc21

IC50 (K562): 3000 nM
Structure (SMILES): O=C1c2ccccc2C(=Cc2ccc([N+](=O)[O-])cc2)c2ccccc21

IC50 (K562): 7000 nM
IC50 (Tubulin [10]): 2300 nM
Structure (SMILES): COc1ccc(CC2c3ccccc3C(=O)c3ccccc32)cc1O

IC50 (K562): 800 nM
IC50 (Tubulin [10]): 2500 nM
Structure (SMILES): O=C1c2ccccc2C(=Cc2ccc(O)cc2)c2ccccc21

IC50 (K562): 20000 nM
IC50 (Tubulin [10]): > 10000 nM
Structure (SMILES): O=C1c2ccccc2C(=Cc2cc(O)c(O)c(O)c2)c2ccccc21

IC50 (Tubulin [10]): 10000 nM
Structure (SMILES): COc1cc(CC2c3ccccc3C(=O)c3ccccc32)cc(OC)c1

IC50 (K562): 6000 nM
IC50 (Tubulin [10]): > 10000 nM
Structure (SMILES): O=C1c2ccccc2C(=Cc2cc(Cl)cc(Cl)c2)c2ccccc21

IC50 (K562): 900 nM
Structure (SMILES): O=C1c2ccccc2C(=Cc2ccc3c(c2)OCO3)c2ccccc21

IC50 (K562): 60 nM
IC50 (Tubulin [10]): 1800 nM
Structure (SMILES): O=C1c2ccccc2C(=Cc2ccc(O)c(O)c2)c2ccccc21
IC50 (NCI-H460 [2]): < 10 nM
IC50 (MAXF401 cell line): 210 nM
IC50 (MCF7): 40 nM
IC50 (LXFL 529): 1620 nM
IC50 [3]: 260 nM
IC50 (SF-268 [4]): 1160 nM
IC50 (RXF 944): 30 nM

IC50 (K562): 1400 nM
IC50 (Tubulin [10]): > 10000 nM
Structure (SMILES): COC(=O)c1cc(C=C2c3ccccc3C(=O)c3ccccc32)ccc1O

IC50 (K562): 730 nM
IC50 (Tubulin [10]): 910 nM
IC50 (Sus scrofa): < 1000 nM
Structure (SMILES): COc1cccc(C=C2c3ccccc3C(=O)c3ccccc32)c1O
IC50 (NCI-H460 [2]): 3330 nM
IC50 (MAXF401 cell line): 20 nM
IC50 (MCF7): 800 nM
IC50 (LXFL 529): 4450 nM
IC50 [3]: 2020 nM
IC50 (SF-268 [4]): 980 nM
IC50 (RXF 944): 360 nM

IC50 (K562): > 80000 nM
IC50 (Tubulin [10]): > 10000 nM
Structure (SMILES): COc1cc(CC2c3ccccc3C(=O)c3ccccc32)cc(OC)c1OC

IC50 (K562): 160 nM
IC50 (Tubulin [10]): 480 nM
Structure (SMILES): O=C1c2ccccc2C(=Cc2cc(Br)c(O)c(Br)c2)c2ccccc21
